The source of these data is ChEMBL document CHEMBL1154674, “Synthesis and evaluation of three 18F-labeled aminophenylbenzothiazoles as amyloid imaging agents” (J Med Chem, 2009).

Holding throughout (assay type): ADME, organism-based, Macaca mulatta
Data set [1] can be described thus: Drug level in normal rhesus monkey frontal cortex assessed as standard uptake value at 81.2 MBq, iv after 155 mins by microPET. To be noted: in vivo.
Data set [2] is described as follows: Drug level in normal rhesus monkey cerebellum assessed as standard uptake value at 81.2 MBq, iv after 135 mins by microPET. To be noted: in vivo, 2.25 h. The gist of the method: (§1)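 One normal rhesus monkey, each tracer given iv via the vena saphena (81.2, 96.3 or 109.4 MBq), with 1 day between tracer injections. Dynamic brain μPET over 180 min used frames of 5 × 60 s, 5 × 120 s, 9 × 300 s and 12 × 600 s. Images were reconstructed by filtered back projection with a RAMP filter. Regional time-activity curves were expressed as SUV.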

Data set [3] can be described thus: Drug level in normal rhesus monkey pons assessed as standard uptake value at 81.2 MBq, iv after 37.5 mins by microPET. The settings on record: in vivo, 0.625 h.
Data set [4] can be described thus: Drug level in normal rhesus monkey frontal cortex assessed as standard uptake value at 81.2 MBq, iv after 17.5 mins by microPET. The settings on record: in vivo.
A short description of data set [5]: Drug level in normal rhesus monkey thalamus assessed as standard uptake value at 81.2 MBq, iv after 17.5 mins by microPET. The settings on record: in vivo.
Data set [6] is described as follows: Drug level in normal rhesus monkey cerebellum assessed as standard uptake value at 81.2 MBq, iv after 165 mins by microPET. The settings on record: in vivo, 2.75 h. The gist of the method: as §1
Data set [7] can be described thus: Drug level in normal rhesus monkey pons assessed as standard uptake value at 81.2 MBq, iv after 3.5 mins by microPET. To be noted: in vivo.
Data set [8] is described as follows: Drug level in normal rhesus monkey parietal cortex assessed as standard uptake value at 81.2 MBq, iv after 32.5 mins by microPET. To be noted: in vivo.
Data set [9] can be described thus: Drug level in normal rhesus monkey pons assessed as standard uptake value at 81.2 MBq, iv after 1.5 mins by microPET. The settings on record: in vivo, 0.025 h.
A short description of data set [10]: Drug level in normal rhesus monkey cerebellum assessed as standard uptake value at 96.3 MBq, iv after 6 mins by microPET. To be noted: in vivo, 0.1 h. The gist of the method:
(§2)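 Single normal rhesus monkey; each tracer given iv via the vena saphena, with 1 day between tracer injections. Dynamic μPET ran 180 min (5×60 s, 5×120 s, 9×300 s, 12×600 s). Images were reconstructed by filtered back projection with a RAMP filter. Regional time-activity curves were expressed as SUV.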

The nature of data set [11]: Drug level in normal rhesus monkey frontal cortex assessed as standard uptake value at 96.3 MBq, iv after 32.5 mins by microPET. The settings on record: in vivo.
Data set [12] in a line: Drug level in normal rhesus monkey white matter assessed as standard uptake value at 96.3 MBq, iv after 4.5 mins by microPET. To be noted: in vivo, 0.075 h.
A short description of data set [13]: Drug level in normal rhesus monkey thalamus assessed as standard uptake value at 96.3 MBq, iv after 27.5 mins by microPET. The settings on record: in vivo.
The nature of data set [14]: Drug level in normal rhesus monkey parietal cortex assessed as standard uptake value at 96.3 MBq, iv after 105 mins by microPET. To be noted: in vivo, 1.75 h.
Data set [15] in a line: Drug level in normal rhesus monkey thalamus assessed as standard uptake value at 96.3 MBq, iv after 155 mins by microPET. The settings on record: in vivo.
Data set [16] can be described thus: Drug level in normal rhesus monkey pons assessed as standard uptake value at 96.3 MBq, iv after 10 mins by microPET. To be noted: in vivo.
The nature of data set [17]: Drug level in normal rhesus monkey thalamus assessed as standard uptake value at 109.4 MBq, iv after 22.5 mins by microPET. The settings on record: in vivo, 0.375 h.
Data set [18] can be described thus: Drug level in normal rhesus monkey white matter assessed as standard uptake value at 109.4 MBq, iv after 22.5 mins by microPET. The settings on record: in vivo, 0.375 h.
A short description of data set [19]: Drug level in normal rhesus monkey cerebellum assessed as standard uptake value at 109.4 MBq, iv after 4.5 mins by microPET. The settings on record: in vivo, 0.075 h. The method in brief: as §2
The nature of data set [20]: Drug level in normal rhesus monkey parietal cortex assessed as standard uptake value at 109.4 MBq, iv after 15.5 mins by microPET. To be noted: in vivo.
The nature of data set [21]: Drug level in normal rhesus monkey thalamus assessed as standard uptake value at 109.4 MBq, iv after 12.5 mins by microPET. The settings on record: in vivo.
The nature of data set [22]: Drug level in normal rhesus monkey thalamus assessed as standard uptake value at 109.4 MBq, iv after 0.125 mins by microPET. To be noted: in vivo, 7 s.
The nature of data set [23]: Drug level in normal rhesus monkey parietal cortex assessed as standard uptake value at 109.4 MBq, iv after 111 mins by microPET. The settings on record: in vivo.
A short description of data set [24]: Drug level in normal rhesus monkey frontal cortex assessed as standard uptake value at 109.4 MBq, iv after 117 mins by microPET. To be noted: in vivo, 1.95 h.
Data set [25] can be described thus: Drug level in normal rhesus monkey frontal cortex assessed as standard uptake value at 109.4 MBq, iv after 1.5 mins by microPET. To be noted: in vivo, 0.025 h. The gist of the method:
as §1

Data set [26] is described as follows: Drug level in normal rhesus monkey frontal cortex assessed as standard uptake value at 109.4 MBq, iv after 0.125 mins by microPET. To be noted: in vivo, 7 s.
Data set [27] is described as follows: Drug level in normal rhesus monkey cerebellum assessed as standard uptake value at 109.4 MBq, iv after 0.875 mins by microPET. To be noted: in vivo, 52 s.
A short description of data set [28]: Drug level in normal rhesus monkey white matter assessed as standard uptake value at 152.9 MBq, iv after 27.5 mins by microPET. To be noted: in vivo.
Data set [29] can be described thus: Drug level in normal rhesus monkey parietal cortex assessed as standard uptake value at 152.9 MBq, iv after 32.5 mins by microPET. The settings on record: in vivo.
A short description of data set [30]: Drug level in normal rhesus monkey pons assessed as standard uptake value at 152.9 MBq, iv after 6 mins by microPET. To be noted: in vivo, 0.1 h.
Data set [31] can be described thus: Drug level in normal rhesus monkey pons assessed as standard uptake value at 152.9 MBq, iv after 57.5 mins by microPET. The settings on record: in vivo.
Data set [32] can be described thus: Drug level in normal rhesus monkey pons assessed as standard uptake value at 152.9 MBq, iv after 4.5 mins by microPET. To be noted: in vivo, 0.075 h.
The nature of data set [33]: Drug level in normal rhesus monkey pons assessed as standard uptake value at 152.9 MBq, iv after 32.5 mins by microPET. The settings on record: in vivo.
Data set [34] is described as follows: Drug level in normal rhesus monkey cerebellum assessed as standard uptake value at 152.9 MBq, iv after 2.5 mins by microPET. To be noted: in vivo. The method in brief:
(§3)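 One normal rhesus monkey received each tracer via the vena saphena, with 1 day between injections. Dynamic μPET ran 180 min for 18F tracers (5×60 s, 5×120 s, 9×300 s, 12×600 s) and 90 min for the 11C tracer (5×60 s, 5×120 s, 9×300 s, 3×600 s). Filtered back-projection reconstruction (RAMP filter) was used. Time-activity curves were drawn to give regional SUV.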

Data set [35] is described as follows: Drug level in normal rhesus monkey cerebellum assessed as standard uptake value at 152.9 MBq, iv after 65 mins by microPET. To be noted: in vivo. The gist of the method:
as §3

Data set [36] can be described thus: Drug level in normal rhesus monkey white matter assessed as standard uptake value at 152.9 MBq, iv after 32.5 mins by microPET. The settings on record: in vivo.
A short description of data set [37]: Drug level in normal rhesus monkey cerebellum assessed as standard uptake value at 152.9 MBq, iv after 14 mins by microPET. The settings on record: in vivo. The method in brief: as §3

`CNc1ccc2nc(-c3ccc([18F])cc3)sc2c1`: the SUV was 4.381 in data set [1]; 1.594 in data set [2]; 5.487 in data set [3]; 5.789 in [4]; 5.379 in [5]; 1.585 in data set [6]. For the same compound, the figures for the SUV in data set [7], in data set [8] and in [9] were 4.503, 4.094 and 2.731, respectively.

`CN(C)c1ccc2nc(-c3ccc([18F])cc3)sc2c1`: the SUV in [10] stood at 1.72; in data set [11], 2.14; in data set [12], 1.22; in [13], 2.31; in data set [14], 1.35; in data set [15], 1.92. Moreover, the SUV in data set [16] is recorded as 1.57.

Regarding `Nc1ccc2nc(-c3ccc([18F])cc3)sc2c1`, the SUV in [17] was 5.55; in data set [18], 3.04; in [19], 6.13; in data set [20], 5.1; in [21], 5.39; in [22] it was 0. In addition, the SUV in [23] is 3.59; in [24], 4.28; in data set [25] it was 3.35; in data set [26], -0.06; in data set [27], 3.51.

Take `[11CH3]Nc1ccc(-c2nc3ccc(O)cc3s2)cc1` [PITTSBURGH COMPOUND B]: the SUV is 1.209 in data set [28]; 1.081 in [29]; 2.044 in data set [30]; 0.95 in data set [31]; 2.008 in data set [32]; 1.365 in data set [33]. The SUV in data set [34] is 1.545; in data set [35] it was 0.723; in data set [36], 1.12; in data set [37], 2.11.
